Here are results for 8 molecules from ChEMBL document CHEMBL4673252, “Discovery and Early Clinical Development of Isobutyl 1-[8-Methoxy-5-(1-oxo-3H-isobenzofuran-5-yl)-[1,2,4]triazolo[1,5-a]pyridin-2-yl]cyclopropanecarboxylate (LEO 39652), a Novel "Dual-Soft" PDE4 Inhibitor for Topical Treatment of Atopic Dermatitis” (J Med Chem, 2020).

Where only a bound is given, the exact number is not on record here.

Data set [1] can be described thus: Clearance in human liver microsomes at 0.5 uM incubated for 40 mins in presence of NADPH by LC-MS/MS analysis. To be noted: read-out: CLH. The format is ADME, Microsome. Summed up: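 Human liver microsomes (0.5 mg/mL) with 1 mM NADPH and 0.5 μM test compound, incubated for 40 min. Samples were taken before NADPH and at 5, 10, 20, 40 min, quenched with cold acetonitrile containing internal standard, and analysed by LC-MS/MS. Control incubations in buffer and without NADPH. Apparent clearance was calculated from depletion.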
In general terms: Liver microsomes are a subcellular fraction often used to study metabolism.

The nature of data set [2]: Half life in human whole blood at 0.1 uM by LC-MS/MS analysis. The format is ADME, tissue-based.
The nature of data set [3]: Half life in human keratinocytes at 1 uM by LC-MS/MS analysis. The format is ADME, cell-based, Keratinocyte. Summed up: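 Plated human epidermal keratinocytes (1 × 10⁴ cells/well) with 1 μM compound in duplicate for up to 24 h; sampled at 0, 1, 2, 4, 24 h, acetonitrile precipitation, LC-MS/MS. Controls in growth medium. Half-life reported.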
Data set [4] concerns TK6. Description: Genotoxicity in human TK6 cells in absence of S9 fraction by GreenScreen assay. The format is toxicity, cell-based.
The nature of data set [5]: Drug exposure in human assessed as ratio of drug level to total AUC at 0.25% of Isobutyl 1-[8-Methoxy-5-(1-oxo-3H-isobenzofuran-5-yl)-[1,2,4]-triazolo[1,5-a]pyridin-2-yl]cyclopropanecarboxylate dosed via topical administration in lipid cream. The format is ADME, organism-based. To be noted: in vivo, topical_or_ocular.
A short description of data set [6]: Cmax in cynomolgus monkey at 30 mg/kg, sc dosed as single administration. The format is ADME, organism-based, Macaca fascicularis. Also on record: route subcutaneous, dose 30 mg/kg. To be noted: in vivo, read-out: Cmax. Summed up:
(§1)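 Single subcutaneous dose of 30 mg/kg.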

A short description of data set [7]: Clearance in mini pig hepatocytes at 10 uM by UPLC/TOF-MS analysis. To be noted: read-out: CLH. The format is ADME, cell-based, Sus scrofa domesticus, Hepatocyte.
Data set [8] can be described thus: Clearance in human hepatocytes at 10 uM by UPLC/TOF-MS analysis. The format is ADME, cell-based, Hepatocyte.
Data set [9] is described as follows: Drug exposure in of Isobutyl 1-[8-Methoxy-5-(1-oxo-3H-isobenzofuran-5-yl)-[1,2,4]-triazolo[1,5-a]pyridin-2-yl]cyclopropanecarboxylate dosed Sprague-Dawley rat assessed as ratio of drug level to total AUC at 0.075 mg/kg, iv measured up to 30 mins by LC-MS/MS analysis. The format is ADME, organism-based. To be noted: in vivo, 0.5 h. Summed up: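 Male Sprague Dawley rats (n = 3) received a single iv injection of 0.075 mg/kg (50 μg/mL, 1.5 mL/kg) in 20% cyclodextrin. Blood was taken from the tongue vein at 1, 3, 6, 9, 12, 15 and 30 min into lithium-heparin, diluted 1:1 with heparin water, and analysed by LC-MS/MS for parent and metabolites.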

Data set [10] is described as follows: Drug exposure in Isobutyl 1-[8-Methoxy-5-(1-oxo-3H-isobenzofuran-5-yl)-[1,2,4]-triazolo[1,5-a]pyridin-2-yl]cyclopropanecarboxylate dosed cynomolgus monkey assessed as ratio of drug level to total AUC. The format is ADME, organism-based, Macaca fascicularis. To be noted: in vivo. Summed up:
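Blood was drawn at 0.25–24 h after infusion start and 6, 12, 24 h after infusion end into EDTA-K3, then plasma stabilized with ascorbic acid. LC-MS/MS quantification of parent and metabolites; noncompartmental PK.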

Data set [11] in a line: AUC (0 to 24 hrs) in human patient with atopic dermatitis at 0.25% dosed topically as lipid cream. The format is ADME, organism-based. Also on record: time < 24 hr, dose 0.25 %. To be noted: in vivo, topical or ocular.
Data set [12] is described as follows: Half life in rat whole blood at 0.1 uM by LC-MS/MS analysis. The format is ADME, tissue-based.
A short description of data set [13]: Drug exposure in of Isobutyl 1-[8-Methoxy-5-(1-oxo-3H-isobenzofuran-5-yl)-[1,2,4]-triazolo[1,5-a]pyridin-2-yl]cyclopropanecarboxylate dosed Gottingen mini pig assessed as ratio of drug level to total AUC at 0.5 to 2 mg/kg, iv measured up to 24 hrs by LC-MS/MS analysis. The format is ADME, organism-based, Sus scrofa domesticus. To be noted: in vivo, dose 0.5-2 mg/kg.

Data set [14] in a line: Half life in mini pig whole blood at 0.1 uM by LC-MS/MS analysis. The format is ADME, tissue-based, Sus scrofa domesticus.
A short description of data set [15]: Drug exposure in skin of Gottingen mini pig at 0.25% dosed topically as monoglyceride cream measured after 24 hrs by LC-MS/MS analysis. The format is ADME, organism-based, Sus scrofa domesticus, Skin of body. To be noted: in vivo, topical_or_ocular. Summed up:
(§2)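 Female Göttingen minipigs received single topical application of 1 or 2.5 mg/g monoglyceride cream at 10 μL/cm² over 4 cm² of belly/flank; excess removed. At 24 h sites were tape stripped (2 + 10 strips), 8 mm punch biopsies were taken and snap frozen, then homogenized, acetonitrile precipitated and analysed by LC-MS/MS; n = 2.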

Data set [16] in a line: Drug exposure in skin of Gottingen mini pig at 0.1% dosed topically as monoglyceride cream measured after 24 hrs by LC-MS/MS analysis. The format is ADME, organism-based, Sus scrofa domesticus, Skin of body. To be noted: in vivo, topical_or_ocular. Summed up: as §2
Data set [17] is described as follows: Cmax in human patient with atopic dermatitis at 0.25% dosed topically as lipid cream. The format is ADME, organism-based. On the set-up: dose 0.25 %. To be noted: in vivo, topical or ocular.
Data set [18] is described as follows: AUC (0 to 24 hrs) in cynomolgus monkey at 30 mg/kg, sc dosed as single administration. The format is ADME, organism-based, Macaca fascicularis. Also on record: time < 24 hr, route subcutaneous, dose 30 mg/kg. To be noted: in vivo. Summed up:
as §1

Data set [19] can be described thus: Phototoxicity in mouse 3T3 cells. The format is cell-based.
In data set [20] the target is Phosphodiesterase 4 (Homo sapiens, UniProt P27815+Q08499+Q07343+Q08493). Description: Inhibition of PDE4 (unknown origin). The format is protein assay.
A short description of data set [21]: Drug metabolism in rat whole blood assessed as 4-[2-(1-Carboxycyclopropyl)-8-methoxy-[1,2,4]triazolo[1,5-a]-pyridin-5-yl]-2-(hydroxymethyl)benzoic Acid formation at 0.1 uM measured up to 120 mins by LC-MS/MS analysis. The format is ADME, tissue-based. To be noted: 2 h.
A short description of data set [22]: Half life in cynomolgus monkey whole blood at 0.1 uM by LC-MS/MS analysis. The format is ADME, tissue-based, Macaca fascicularis.

Usually half-life stands for how long it takes for the measured level to halve. Take `COc1ccc(-c2ccc3c(c2)COC3=O)n2nc(C3(C(=O)OC4CCOCC4)CC3)nc12`: the CLint scaled at 0.5 µM in data set [1] was found to be 97 mL/min/kg. The molecule further returned a half-life at 0.1 µM in data set [2] of 0.167 h. Moreover, the half-life at 1 µM in data set [3] was greater than 12 h. Besides, in data set [4], the Activity result is on record as “Toxic”.

For orientation: Cmax means the peak of the concentration-time curve. As a reminder, the AUC(0-t) is the area under the concentration-time curve up to a stated or last time point. On to `COc1ccc(-c2ccc(C(=O)O)c(CO)c2)n2nc(C3(C(=O)O)CC3)nc12`, for which the CLint scaled at 0.5 µM in data set [1] was less than 11 mL/min/kg. The Drug uptake in data set [5] was found to be 71%; in data set [9], 14%; in data set [10] it was 13%; in data set [13], 23%; in [15], 6 µM; in data set [16], 3 µM. In addition, the Cmax in data set [6] was 407 ng/mL; in data set [17] it was 1.89 ng/mL. The half-life at 0.1 µM in data set [2], in data set [12] and in data set [14] was greater than 1 h each time. The CLint scaled at 10 µM in data set [7] is less than 10 mL/min/kg. Also, in data set [8], the CLhep predicted at 10 µM is less than 5.2 mL/min/kg. Besides, the half-life at 1 µM in [3] is greater than 12 h. In addition, the AUC(0-t) at 24 h in data set [11] was found to be 24.7 ng·h/mL; in [18] it was 1300 ng·h/mL.

On to `CC[C@@H](C)OC(=O)C1(c2nc3c(OC)ccc(-c4ccc5c(c4)COC5=O)n3n2)CC1`, for which the CLint scaled at 0.5 µM in [1] was greater than 200 mL/min/kg. The half-life at 0.1 µM in data set [2] was 0.217 h. The half-life at 1 µM in data set [3] was greater than 12 h. Besides, the Activity result in [19] was “Toxic”.

As a reminder, the IC50 is the concentration needed to halve the response being measured. As for `COc1ccc(C(=O)Cc2c(Cl)cncc2Cl)n2ncnc12`, the IC50 in [20] was 100 nM.

In the case of `CCCNC(=O)COc1c(C(=O)Cc2c(Cl)cncc2Cl)ccc(OC)c1OC`, the IC50 in data set [20] came to 2.8 nM. Moreover, the results for the Drug uptake in [15] and in data set [16] were 26 µM and 14 µM, respectively.

`COc1ccc(C(=O)Cc2c(Cl)cncc2Cl)n2nc(C3CC3)nc12` showed a concentration for half-maximal inhibition (IC50) in data set [20] of 1.7 nM.

Take `COc1ccc(-c2ccc(C(=O)O)c(CO)c2)n2nc(C3(C(=O)OCC(C)C)CC3)nc12`: the CLint scaled at 0.5 µM in [1] is greater than 167 mL/min/kg. Besides, the Drug metabolism result in data set [21] is listed as “Metabolite_Detected”. Besides, the Drug uptake worked out at 12% in data set [5]; 26% in [9]; 36% in data set [10]; 15% in data set [13]; 2 µM in [15]; 0.6 µM in data set [16]. Besides, the Cmax in data set [6] was 749 ng/mL; in data set [17], 0.299 ng/mL. In addition, the half-life at 0.1 µM is greater than 1 h in data set [2], 0.567 h in [12], greater than 1 h in data set [14] and greater than 1 h in data set [22]. Also, in data set [7], the CLint scaled at 10 µM came out at 21 mL/min/kg. Moreover, the CLhep predicted at 10 µM in [8] is 13 mL/min/kg. In data set [3], this molecule gave a half-life at 1 µM greater than 12 h. The area under the curve AUC(0-t) at 24 h in data set [11] is 4.18 ng·h/mL; in data set [18], 932 ng·h/mL.

With `COc1ccc(-c2ccc3c(c2)COC3=O)n2nc(C3(C(=O)O)CC3)nc12`, the CLint scaled at 0.5 µM in data set [1] is less than 16 mL/min/kg. Further, the Drug uptake was 15% in data set [5]; 55% in data set [9]; 45% in data set [10]; 55% in data set [13]; less than 0.1 µM in [15]; less than 0.1 µM in data set [16]. For the same molecule, the highest concentration (Cmax) turned out to be 71.7 ng/mL in [6] and 0.355 ng/mL in data set [17]. Moreover, the half-life at 0.1 µM in data set [2], in [12] and in data set [14] was greater than 1 h throughout. In addition, the CLint scaled at 10 µM in data set [7] was less than 11 mL/min/kg. The CLhep predicted at 10 µM in data set [8] was 5.2 mL/min/kg. The half-life at 1 µM in data set [3] was greater than 12 h. Besides, the area under the curve AUC(0-t) at 24 h came out at 5.18 ng·h/mL in data set [11] and 208 ng·h/mL in [18].
